Drawing on ChEMBL document CHEMBL1133045, “Enhancing the aqueous solubility of d4T-based phosphoramidate prodrugs” (Bioorg Med Chem Lett, 2000), this text covers CC50, logP and EC50 for 8 molecules.

Data set [1] has as its system CCRF-CEM. Nature of the data set: Compound was evaluated for the cytotoxicity against CEM cell proliferation by 50%. In kind it is functional. Conditions: Homo sapiens.
A short description of data set [2]: Partition coefficient (logP). In kind it is physicochemical. Conditions: octanol/water. In outline:
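LogP measured as the 1-octanol/water partition coefficient.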

In data set [3] the test system is CCRF-CEM. Nature of the data set: Concentration required to protect CEM/TK- cells against cytopathicity of HIV-2 by 50%. Conditions: Homo sapiens. In kind it is functional, cell-based.
The test system of data set [4] is CCRF-CEM. Nature of the data set: Concentration required to protect CEM cells against cytopathicity of HIV-2 by 50%. It counts as functional, cell-based. Conditions: Homo sapiens.
Data set [5] deals with CCRF-CEM. Nature of the data set: Concentration required to protect CEM cells against cytopathicity of HIV-1 by 50%. Conditions: Homo sapiens. It counts as functional, cell-based.

pEC50: −log10 of the molar value.

Regarding `COC(=O)C(C)NP(=O)(OC[C@@H]1C=C[C@H](n2cc(C)c(=O)[nH]c2=O)O1)Oc1ccccc1` (stereo partly specified), in data set [1], the half-maximal cytotoxic concentration (CC50) is 33000 nM. This molecule also showed a logP in data set [2] of 1.04.

As to `COC(=O)C(N)Cc1ccc(OP(=O)(NC(C)C(=O)OC)OCC2C=CC(n3cc(C)c(=O)[nH]c3=O)O2)cc1` (stereo unspecified), the pEC50 is 5.30 in data set [3], 5.00 in data set [4] and 5.40 in data set [5]. Besides, the logP in data set [2] came out at 0.09.

On to `COC(=O)C(C)NP(=O)(OCC1C=CC(n2cc(C)c(=O)[nH]c2=O)O1)Oc1ccc(CC(NC(=O)OC(C)(C)C)C(=O)OC)cc1` (stereo unspecified), for which the pEC50 is 6.10 in data set [3], 6.15 in data set [4] and 6.19 in data set [5]. For the same molecule, the CC50 in data set [1] came to 217000 nM. In data set [2], this molecule yielded a log partition coefficient (logP) of 1.07.

As for `COCCOc1ccc(OP(=O)(NC(C)C(=O)OC)OCC2C=CC(n3cc(C)c(=O)[nH]c3=O)O2)cc1` (stereo unspecified), the pEC50 in data set [3] is 6.47; in data set [4], 6.22; in data set [5] it was 7.05. Moreover, in data set [1], the CC50 came to 35000 nM. For the same molecule, the logP in data set [2] worked out at 0.86.

Take `COCCOCCOc1ccc(OP(=O)(NC(C)C(=O)OC)OCC2C=CC(n3cc(C)c(=O)[nH]c3=O)O2)cc1` (stereo unspecified): the pEC50 is 5.92 in data set [3], 6.00 in data set [4] and 6.26 in data set [5]. Further, the CC50 in data set [1] was 47000 nM. Moreover, in data set [2], the logP came to 0.86.

With `CCOCCOc1ccc(OP(=O)(NC(C)C(=O)OC)OCC2C=CC(n3cc(C)c(=O)[nH]c3=O)O2)cc1` (stereo unspecified), the pEC50 in data set [3] was 6.40; in data set [4] it was 6.60; in data set [5] it was 6.70. The molecule also gave a CC50 in data set [1] of 64000 nM. The molecule also registered a logP in data set [2] of 1.1.

As to `COC(=O)C(C)NP(=O)(OC[C@@H]1C=C[C@H](n2cc(C)c(=O)[nH]c2=O)O1)Oc1ccc(OC)cc1` (stereo partly specified), the pEC50 was 7.33 in data set [3], 7.28 in data set [4] and 7.24 in data set [5]. The CC50 in data set [1] is greater than 100000 nM. For the same molecule, in data set [2], the logP is 1.09.

On to `COCCOCCOCCOc1ccc(OP(=O)(NC(C)C(=O)OC)OCC2C=CC(n3cc(C)c(=O)[nH]c3=O)O2)cc1` (stereo unspecified), for which the results for the pEC50 in data set [3], in data set [4] and in data set [5] were 5.87, 5.89 and 6.12, respectively. For the same molecule, the CC50 in data set [1] was found to be 114000 nM. Moreover, in data set [2], the log partition coefficient (logP) is 0.86.
